# Test system: MT4
# Assay: (§1) Cytotoxicity towards uninfected MT-4 cell lines
# Assay type: functional
# Details: Homo sapiens
# In short: (§2)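 Uninfected MT4 cells with graded compound levels; viability by MTT reduction to formazan. Triplicate per concentration, experiment run twice.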
row,Compound,CC50
1,COC(=O)C(CCCN=C(N)N)NC(=O)CCNC(=O)c1cccc(-c2c3cc(N)ccc3c3ccc(N)cc3[n+]2C)c1 (centres undefined),21 µM
2,C[n+]1c(-c2cccc(C(=O)NCCCCCC(=O)NCCC(=O)NC(CCCN=C(N)N)C(=O)O)c2)c2cc(N)ccc2c2ccc(N)cc21 (centres undefined),> 100 µM
3,C[n+]1c(-c2cccc(C(=O)NCCC(=O)NC(CCCN=C(N)N)C(=O)O)c2)c2cc(N)ccc2c2ccc(N)cc21 (centres undefined),47 µM
4,C[n+]1c(-c2cccc(C(=O)O)c2)c2cc(N)ccc2c2ccc(N)cc21,42 µM
5,C[n+]1c(-c2cccc(C(=O)NCCCCCC(=O)NC(CCCN=C(N)N)C(=O)O)c2)c2cc(N)ccc2c2ccc(N)cc21.[Cl-] (centres undefined),59 µM
6,COC(=O)C(CCCN=C(N)N)NC(=O)CCCCCNC(=O)c1cccc(-c2c3cc(N)ccc3c3ccc(N)cc3[n+]2C)c1 (centres undefined),60 µM

# Test system: MT4
# Assay: as §1
# Assay type: functional, Homo sapiens
# Details: not given
# In short: as §2
row,Compound,Inhibition
1,COC(=O)C(CCCN=C(N)N)NC(=O)CCNC(=O)CCCCCNC(=O)c1cccc(-c2c3cc(N)ccc3c3ccc(N)cc3[n+]2C)c1.[Cl-] (centres undefined),45%

# Test system: CEM-SS
# Assay: Anti-HIV-1 activity against CEM-SS cell lines
# Assay type: functional, cell-based
# Details: Homo sapiens
# In short: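 HIV-1 LAI (grown in CEM-SS) infecting CEM-SS cells kept in RPMI + 10% heat-treated FCS; 30-min adsorption, unbound virus washed off, then 5 days culture with graded compound concentrations. Virus output read as reverse transcriptase activity in supernatant. Triplicate per concentration, experiment run twice; IC50 from median-effect plot of dose-effect data.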
row,Compound,IC50
1,COC(=O)C(CCCN=C(N)N)NC(=O)CCNC(=O)CCCCCNC(=O)c1cccc(-c2c3cc(N)ccc3c3ccc(N)cc3[n+]2C)c1.[Cl-] (centres undefined),4.6 µM
2,COC(=O)C(CCCN=C(N)N)NC(=O)CCNC(=O)c1cccc(-c2c3cc(N)ccc3c3ccc(N)cc3[n+]2C)c1 (centres undefined),83 µM
3,C[n+]1c(-c2cccc(C(=O)NCCCCCC(=O)NCCC(=O)NC(CCCN=C(N)N)C(=O)O)c2)c2cc(N)ccc2c2ccc(N)cc21 (centres undefined),2.4 µM
4,C[n+]1c(-c2cccc(C(=O)NCCC(=O)NC(CCCN=C(N)N)C(=O)O)c2)c2cc(N)ccc2c2ccc(N)cc21 (centres undefined),> 100 µM
5,C[n+]1c(-c2cccc(C(=O)O)c2)c2cc(N)ccc2c2ccc(N)cc21,95 µM
6,C[n+]1c(-c2cccc(C(=O)NCCCCCC(=O)NC(CCCN=C(N)N)C(=O)O)c2)c2cc(N)ccc2c2ccc(N)cc21.[Cl-] (centres undefined),> 100 µM
7,COC(=O)C(CCCN=C(N)N)NC(=O)CCCCCNC(=O)c1cccc(-c2c3cc(N)ccc3c3ccc(N)cc3[n+]2C)c1 (centres undefined),> 100 µM

# Test system: MT4
# Assay: (§3) Anti-HIV-1 activity against MT-4 cell lines
# Assay type: functional
# Details: Homo sapiens
# In short: (§4)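 MT4 cells (RPMI + 10% heat-treated FCS) infected with HIV-1; protection from virus-induced cytopathicity read by MTT reduction to formazan by mitochondrial dehydrogenases. Triplicate per concentration, experiment repeated twice. Where inhibition stayed under 50%, the measured percentage is reported in parentheses.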
row,Compound,CC50
1,COC(=O)C(CCCN=C(N)N)NC(=O)CCNC(=O)CCCCCNC(=O)c1cccc(-c2c3cc(N)ccc3c3ccc(N)cc3[n+]2C)c1.[Cl-] (centres undefined),> 100 µM

# Test system: PBMC
# Assay: (§5) Anti-HIV-1 activity against PBMC cell lines
# Assay type: functional, Homo sapiens
# Details: not given
# In short: (§6)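 Infected PBMC grown 7 days with graded compound concentrations after virus incubation; HIV-1 production measured as reverse transcriptase activity in culture supernatant. Triplicate per concentration, whole experiment done twice.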
row,Compound,Inhibition
1,C[n+]1c(-c2cccc(C(=O)NCCCCCC(=O)NC(CCCN=C(N)N)C(=O)O)c2)c2cc(N)ccc2c2ccc(N)cc21.[Cl-] (centres undefined),40%

# Test system: PBMC
# Assay: Cytotoxicity towards uninfected PBMC cell lines
# Assay type: functional
# Details: Homo sapiens
# In short: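 Uninfected PBMC incubated 7 days with compound; viability by colorimetric MTT assay. Triplicate per concentration, experiment repeated twice.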
row,Compound,CC50
1,COC(=O)C(CCCN=C(N)N)NC(=O)CCNC(=O)CCCCCNC(=O)c1cccc(-c2c3cc(N)ccc3c3ccc(N)cc3[n+]2C)c1.[Cl-] (centres undefined),> 100 µM
2,COC(=O)C(CCCN=C(N)N)NC(=O)CCNC(=O)c1cccc(-c2c3cc(N)ccc3c3ccc(N)cc3[n+]2C)c1 (centres undefined),47 µM
3,C[n+]1c(-c2cccc(C(=O)NCCCCCC(=O)NCCC(=O)NC(CCCN=C(N)N)C(=O)O)c2)c2cc(N)ccc2c2ccc(N)cc21 (centres undefined),> 100 µM
4,C[n+]1c(-c2cccc(C(=O)NCCC(=O)NC(CCCN=C(N)N)C(=O)O)c2)c2cc(N)ccc2c2ccc(N)cc21 (centres undefined),> 100 µM
5,C[n+]1c(-c2cccc(C(=O)O)c2)c2cc(N)ccc2c2ccc(N)cc21,44 µM
6,C[n+]1c(-c2cccc(C(=O)NCCCCCC(=O)NC(CCCN=C(N)N)C(=O)O)c2)c2cc(N)ccc2c2ccc(N)cc21.[Cl-] (centres undefined),> 100 µM
7,COC(=O)C(CCCN=C(N)N)NC(=O)CCCCCNC(=O)c1cccc(-c2c3cc(N)ccc3c3ccc(N)cc3[n+]2C)c1 (centres undefined),> 100 µM

# Test system: CEM-SS
# Assay: Cytotoxicity towards uninfected CEM-SS cell lines
# Assay type: functional
# Details: Homo sapiens
# In short: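 Uninfected CEM-SS cells exposed 5 days to varied compound concentrations; viability by MTT colorimetric test. CC50 is the concentration halving OD540, from median-effect dose analysis. Triplicate per concentration, experiment repeated twice.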
row,Compound,CC50
1,COC(=O)C(CCCN=C(N)N)NC(=O)CCNC(=O)CCCCCNC(=O)c1cccc(-c2c3cc(N)ccc3c3ccc(N)cc3[n+]2C)c1.[Cl-] (centres undefined),> 100 µM
2,COC(=O)C(CCCN=C(N)N)NC(=O)CCNC(=O)c1cccc(-c2c3cc(N)ccc3c3ccc(N)cc3[n+]2C)c1 (centres undefined),85 µM
3,C[n+]1c(-c2cccc(C(=O)NCCCCCC(=O)NCCC(=O)NC(CCCN=C(N)N)C(=O)O)c2)c2cc(N)ccc2c2ccc(N)cc21 (centres undefined),> 100 µM
4,C[n+]1c(-c2cccc(C(=O)NCCC(=O)NC(CCCN=C(N)N)C(=O)O)c2)c2cc(N)ccc2c2ccc(N)cc21 (centres undefined),> 100 µM
5,C[n+]1c(-c2cccc(C(=O)O)c2)c2cc(N)ccc2c2ccc(N)cc21,> 100 µM
6,C[n+]1c(-c2cccc(C(=O)NCCCCCC(=O)NC(CCCN=C(N)N)C(=O)O)c2)c2cc(N)ccc2c2ccc(N)cc21.[Cl-] (centres undefined),> 100 µM
7,COC(=O)C(CCCN=C(N)N)NC(=O)CCCCCNC(=O)c1cccc(-c2c3cc(N)ccc3c3ccc(N)cc3[n+]2C)c1 (centres undefined),> 100 µM

# Test system: PBMC
# Assay: as §5
# Assay type: functional, cell-based
# Details: Homo sapiens
# In short: as §6
row,Compound,IC50
1,COC(=O)C(CCCN=C(N)N)NC(=O)CCNC(=O)CCCCCNC(=O)c1cccc(-c2c3cc(N)ccc3c3ccc(N)cc3[n+]2C)c1.[Cl-] (centres undefined),8.7 µM
2,COC(=O)C(CCCN=C(N)N)NC(=O)CCNC(=O)c1cccc(-c2c3cc(N)ccc3c3ccc(N)cc3[n+]2C)c1 (centres undefined),78 µM
3,C[n+]1c(-c2cccc(C(=O)NCCCCCC(=O)NCCC(=O)NC(CCCN=C(N)N)C(=O)O)c2)c2cc(N)ccc2c2ccc(N)cc21 (centres undefined),2.5 µM
4,C[n+]1c(-c2cccc(C(=O)NCCC(=O)NC(CCCN=C(N)N)C(=O)O)c2)c2cc(N)ccc2c2ccc(N)cc21 (centres undefined),73 µM
5,C[n+]1c(-c2cccc(C(=O)O)c2)c2cc(N)ccc2c2ccc(N)cc21,20 µM
6,C[n+]1c(-c2cccc(C(=O)NCCCCCC(=O)NC(CCCN=C(N)N)C(=O)O)c2)c2cc(N)ccc2c2ccc(N)cc21.[Cl-] (centres undefined),> 100 µM
7,COC(=O)C(CCCN=C(N)N)NC(=O)CCCCCNC(=O)c1cccc(-c2c3cc(N)ccc3c3ccc(N)cc3[n+]2C)c1 (centres undefined),89 µM

# Test system: MT4
# Assay: as §3
# Assay type: functional, cell-based
# Details: Homo sapiens
# In short: as §4
row,Compound,IC50
1,COC(=O)C(CCCN=C(N)N)NC(=O)CCNC(=O)CCCCCNC(=O)c1cccc(-c2c3cc(N)ccc3c3ccc(N)cc3[n+]2C)c1.[Cl-] (centres undefined),> 100 µM
2,COC(=O)C(CCCN=C(N)N)NC(=O)CCNC(=O)c1cccc(-c2c3cc(N)ccc3c3ccc(N)cc3[n+]2C)c1 (centres undefined),> 100 µM
3,C[n+]1c(-c2cccc(C(=O)NCCCCCC(=O)NCCC(=O)NC(CCCN=C(N)N)C(=O)O)c2)c2cc(N)ccc2c2ccc(N)cc21 (centres undefined),11 µM
4,C[n+]1c(-c2cccc(C(=O)NCCC(=O)NC(CCCN=C(N)N)C(=O)O)c2)c2cc(N)ccc2c2ccc(N)cc21 (centres undefined),> 100 µM
5,C[n+]1c(-c2cccc(C(=O)O)c2)c2cc(N)ccc2c2ccc(N)cc21,> 100 µM
6,C[n+]1c(-c2cccc(C(=O)NCCCCCC(=O)NC(CCCN=C(N)N)C(=O)O)c2)c2cc(N)ccc2c2ccc(N)cc21.[Cl-] (centres undefined),> 100 µM
7,COC(=O)C(CCCN=C(N)N)NC(=O)CCCCCNC(=O)c1cccc(-c2c3cc(N)ccc3c3ccc(N)cc3[n+]2C)c1 (centres undefined),> 100 µM
